Results taken from PMC3112262 (The Journal of surgical research, 2011).
Ends that are not written are not given here.

Assays:
[1] = system: human pleural mesothelial cells (CRL-9444); experiment: IL-6 ELISA, cytokine-stimulated mesothelial cells; format: cell-based; settings: for cytokine-induced IL-6 expression, time and dose dependence: 0.1, 1, or 10 ng/mL cytokine, 2, 6, 12, 24 h, triplicate
Procedure, shortened: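 Human pleural mesothelial cells were grown in supplemented Medium199 with 10% FBS and held 24 h in serum-free medium before cytokine (IL-1β or TNF-α) and/or test compound treatment. Media IL-6 was measured by sandwich ELISA at room temperature with 300 rpm shaking and ABTS substrate. Absorbance was read at 405 nm minus 650 nm every 5 min for 50 min. Samples were run in triplicate and normalised to cell number by Hoechst 33342 DNA stain.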

[2] = system: hnRNPA0 in mesothelial cells; experiment: Western blot, hnRNPA0 phosphorylation; format: cell-based, human; settings: 1 ng/ml IL-1β
Procedure, shortened: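 Human pleural mesothelial cell line grown to confluence, serum-starved 24 h, then given 1 ng/ml IL-1β with or without test compound (1000 or 3000 µM), added together, for 6 and 12 h. Lysed in urea/phosphatase-inhibitor buffer. 20 µg protein run on 12% gels, probed for phospho-hnRNPA0 (Ser84) and β-actin, detected by infrared imaging. Band intensity normalized to β-actin.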

[3] = system: MK2; settings: ref [35]; cited from earlier work
[4] = effect of the CPP sequence; ref [37]; cited from earlier work
[5] = target: kinase; settings: cited from earlier work
[6] = system: HSPB1 in human keloid fibroblasts; settings: ref [36]; cited from earlier work
[7] = target: human recombinant MK2 (h) (Homo sapiens, UniProt P49137); experiment: Radiometric MK2 kinase inhibition; format: biochemical
[8] = system: mesothelial cells; settings: ref [37]; cited from earlier work
[9] = rat
[10] = system: rat colon anastomosis; experiment: Anastomotic healing: hydroxyproline assay; format: in vivo; settings: single treatment at surgery, both time points (4 and 10 days)
[11] = system: rat colon anastomosis; settings: in vivo

Chain of human recombinant MK2 (h) (P49137 whole entry): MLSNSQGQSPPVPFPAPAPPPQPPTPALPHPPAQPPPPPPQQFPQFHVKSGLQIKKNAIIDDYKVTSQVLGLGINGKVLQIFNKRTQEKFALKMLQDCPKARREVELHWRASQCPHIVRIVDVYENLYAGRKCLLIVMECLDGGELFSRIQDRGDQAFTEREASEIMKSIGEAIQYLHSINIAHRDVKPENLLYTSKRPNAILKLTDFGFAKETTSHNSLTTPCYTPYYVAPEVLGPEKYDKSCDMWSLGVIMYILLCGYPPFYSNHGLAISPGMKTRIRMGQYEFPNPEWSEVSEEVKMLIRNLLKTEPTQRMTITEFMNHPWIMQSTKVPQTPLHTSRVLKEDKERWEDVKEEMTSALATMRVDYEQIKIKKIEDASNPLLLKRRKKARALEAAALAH

## IL-1β: interleukin-1β (Peprotech), stimulating cytokine
[1]; 0.1, 1, 10 ng/mL IL-1β, 6 h
  IL-6 expression after six hours, all three concentrations: significantly increased IL-6 expression after six hours (p<0.05)
[1]
  cytokine-induced IL-6 expression, time and dose dependence: increased IL-6 expression in a time- and dose-dependent manner
[1]; 1 and 10 ng/mL IL-1β, 24 h
  IL-6 expression at 24 hours, two higher concentrations: induced similar levels of IL-6 expression
[2]; 6 h, compared to controls, normalized to β-actin
  upregulation of phosphorylated hnRNPA0: 2 fold
[2]; 12 h
  phosphorylation of hnRNPA0 at 12 hours: no longer upregulates the phosphorylation of hnRNPA0

## KKKALNRQLGVAA [Hayess and Benndorf peptide]
[3]
  MK2 activity in vitro: does inhibit MK2 activity in vitro

## TNF-α
[1]; 0.1 ng/mL TNF-α
  IL-6 expression, 0.1 ng/mL: rarely produced significant increases in IL-6
[1]; 1 ng/mL TNF-α, versus untreated control
  IL-6 expression, 1 ng/mL: did not always significantly upregulate IL-6 expression above the untreated control
[1]
  cytokine-induced IL-6 expression, time and dose dependence: increased IL-6 expression in a time- and dose-dependent manner
[1]; excluding 24-hour time point for the highest TNF-α dose
  IL-6 induction potency relative to IL-1β: less potent inducer of IL-6 expression than IL-1β

## WLRRIKAWLRRIKALNRQLGVAA
[4]
  toxicity: increased its associated toxicity
[5]; effect of the CPP sequence, ref [37]
  kinase specificity: dramatically decreased the kinase specificity of the peptide
[6]
  HSPB1 phosphorylation: inhibited HSPB1 phosphorylation in human keloid fibroblasts

## YARAAARQARA
[5]; ref [38]
  peptide specificity conferred by the CPP: maximizes peptide specificity

## YARAAARQARAKALARQLGVAA-NH2 [MMI-0100]
[7]
  IC50: 22 µM
[8]
  highest concentration used versus toxic dose for mesothelial cells: well below the toxic dose for mesothelial cells
[9]
  in vivo side effects: no obvious in vivo side effects
[9]; in vivo
  animals lost from the treatment group: One animal was lost
  complications of anastomosis: did not cause any of these complications
[10]
  intestinal hydroxyproline content in words: did not significantly affect rat weight gain, anastomosis bursting pressure or intestinal hydroxyproline (OHP) content at either time point
[11]
  anastomosis bursting pressure in words: did not significantly affect rat weight gain, anastomosis bursting pressure
